This is an account of results in ChEMBL document CHEMBL1148506, “Structure-activity relationships of new 1H-imidazo[4,5-c]quinolin-4-amine derivatives as allosteric enhancers of the A3 adenosine receptor” (J Med Chem, 2006).

For assay [1], the target named is T1, Adenosine receptor A1 (Homo sapiens) (UniProt P30542).
T1 sequence (whole entry): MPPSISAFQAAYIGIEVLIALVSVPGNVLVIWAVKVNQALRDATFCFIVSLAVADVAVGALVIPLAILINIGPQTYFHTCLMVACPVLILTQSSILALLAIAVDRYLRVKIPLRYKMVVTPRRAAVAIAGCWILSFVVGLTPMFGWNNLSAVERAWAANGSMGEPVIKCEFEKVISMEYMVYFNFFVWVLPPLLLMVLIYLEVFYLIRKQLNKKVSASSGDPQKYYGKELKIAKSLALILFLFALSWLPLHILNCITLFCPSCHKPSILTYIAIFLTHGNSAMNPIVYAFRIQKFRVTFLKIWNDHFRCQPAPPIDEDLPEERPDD
Nature of the assay: Displacement of [3H]R-PIA from human adenosine A1 receptor in CHO membrane at 10 uM. It is filed as cell membranes. On the technique in general: Displacement assays read how much labelled ligand stays bound in the presence of the test substance.

In another assay the target is T2, Adenosine receptor A1 (Homo sapiens, UniProt P30542).
T2 sequence (P30542 whole entry): T1 sequence (whole entry)
Nature of the assay: Displacement of [3H]R-PIA from human adenosine A1 receptor in CHO membrane. It is filed as cell membranes. A digest of the protocol:
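Membranes (40 μg/tube) from CHO cells stably expressing human A1AR, incubated with 2 nM [3H]R-PIA at 25 °C for 60 min in 50 mM Tris·HCl pH 7.4, 10 mM MgCl2. Membranes stored with 3 U/mL adenosine deaminase. Nonspecific binding defined with 10 μM N6-cyclopentyladenosine. Reaction ended by GF/B filtration.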

Assay [2] has as its target T3, Adenosine receptor A2a (Homo sapiens, UniProt P29274). Nature of the assay: Displacement of [3H]CGS21680 from human adenosine A2A receptor in HEK293 cells.
For assay [3], the target named is T4, Adenosine receptor A3 (Homo sapiens) (UniProt P0DMS8).
T4 sequence (whole entry): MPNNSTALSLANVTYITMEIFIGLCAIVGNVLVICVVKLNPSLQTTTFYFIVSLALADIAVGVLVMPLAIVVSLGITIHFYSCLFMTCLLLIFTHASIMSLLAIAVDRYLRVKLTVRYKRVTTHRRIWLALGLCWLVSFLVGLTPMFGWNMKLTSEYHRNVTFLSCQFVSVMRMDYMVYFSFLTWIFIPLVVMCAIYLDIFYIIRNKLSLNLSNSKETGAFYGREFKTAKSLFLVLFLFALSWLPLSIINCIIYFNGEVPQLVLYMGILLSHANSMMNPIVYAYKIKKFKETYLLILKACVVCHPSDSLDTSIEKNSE
Nature of the assay: Decrease in dissociation of [125I]I-AB-MECA from human adenosine A3 receptor in CHO membrane at 10 uM relative to control after 30 min. It is filed as cell membranes. Details: scale not given: the % may be the effect or the level left. The essentials:
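Membranes (20 μg) preloaded with 0.5 nM [125I]I-AB-MECA, 60 min at 25°C, in 50 mM Tris-HCl pH 8.0 with 10 mM MgCl2 and 1 mM EDTA. Dissociation started with 3 μM Cl-IB-MECA, with or without 10 μM modulator. Binding read by rapid filtration at 30 min; reported as % decrease in dissociation versus control (100%).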

For assay [4], the target named is T5, Adenosine receptor A2b (Homo sapiens) (UniProt P29275).
T5 sequence (whole entry): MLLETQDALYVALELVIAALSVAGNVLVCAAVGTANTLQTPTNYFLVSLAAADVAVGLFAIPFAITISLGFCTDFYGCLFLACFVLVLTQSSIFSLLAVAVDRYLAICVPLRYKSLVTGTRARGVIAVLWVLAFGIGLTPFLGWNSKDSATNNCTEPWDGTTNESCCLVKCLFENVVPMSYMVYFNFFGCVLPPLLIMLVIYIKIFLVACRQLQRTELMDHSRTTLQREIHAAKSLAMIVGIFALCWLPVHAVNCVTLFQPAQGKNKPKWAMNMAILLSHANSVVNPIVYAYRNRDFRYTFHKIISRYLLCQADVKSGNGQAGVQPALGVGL
Nature of the assay: Antagonist activity at human adenosine A2B receptor assessed as inhibition of NECA-induced cAMP accumulation in CHO membrane at 10 uM. Details: scale not given: the % may be the effect or the level left. For orientation: cAMP levels reflect the balance of adenylyl cyclase and phosphodiesterase activity.

Assay [5] has as its target T3, Adenosine receptor A2a. Nature of the assay: Displacement of [3H]CGS21680 from human adenosine A2A receptor in HEK293 cells at 10 uM.
In assay [6] the target is T4, Adenosine receptor A3 (Homo sapiens). Nature of the assay: Displacement of [125I]I-AB-MECA from human adenosine A3 receptor in CHO membrane at 10 uM. It is filed as cell membranes. A digest of the protocol:
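Membranes from CHO cells stably expressing human A3AR (20 μg protein) incubated with 0.5 nM [125I]I-AB-MECA and 10 μM test ligand, 60 min at 25°C, in 50 mM Tris·HCl pH 8.0, 10 mM MgCl2, 1 mM EDTA. Nonspecific binding defined with 10 μM NECA; filtration, gamma counting. Mean of 2-4 experiments in duplicate.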

For assay [7] the target is unchanged. Nature of the assay: Increase of efficacy at human adenosine A3 receptor in CHO cells at 10 uM relative to 2-Cl-IB-MECA.

SMILES strings stand for the structures.

T3 sequence (P29274 whole entry): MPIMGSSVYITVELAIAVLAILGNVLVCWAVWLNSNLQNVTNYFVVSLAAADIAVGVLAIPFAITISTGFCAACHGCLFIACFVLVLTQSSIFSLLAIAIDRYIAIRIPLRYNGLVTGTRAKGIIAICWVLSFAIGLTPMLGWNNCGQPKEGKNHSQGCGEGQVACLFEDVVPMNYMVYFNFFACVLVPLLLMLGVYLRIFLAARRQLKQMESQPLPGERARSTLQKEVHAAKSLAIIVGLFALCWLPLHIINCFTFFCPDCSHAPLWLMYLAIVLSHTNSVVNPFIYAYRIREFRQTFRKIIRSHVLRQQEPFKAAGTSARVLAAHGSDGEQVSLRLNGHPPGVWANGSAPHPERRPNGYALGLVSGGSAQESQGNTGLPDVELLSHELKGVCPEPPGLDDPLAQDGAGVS

For `Clc1ccc(Nc2nc3ccccc3c3[nH]c(C4CCCC4)nc23)cc1`, the Activity was 22% in assay [1]; 159% in assay [3]; -10.2% in assay [4]; 17% on Adenosine receptor A2a [5]; 82% in assay [6]; 136% in assay [7]. Further, the Ki at Adenosine receptor A1 and on Adenosine receptor A2a [2] was over 10 µM each time.

Consider `OCc1cccc(Nc2[nH]c3ccccc3c3nc(C4CCCC4)nc2-3)c1`, for which the Activity was 51% in assay [1]; 129% in assay [3]; -4.1% in assay [4]; 49% on Adenosine receptor A2a [5]; 56% in assay [6]; 118% in assay [7].

As to `c1ccc2c3nc(C4CCCC4)nc-3c(Nc3ccc4cc[nH]c4c3)[nH]c2c1`, the Activity was found to be 70% in assay [1]; 126% in assay [3]; 10.1% in assay [4]; 74% at Adenosine receptor A2a [5]; 89% in assay [6]; 125% in assay [7].

`c1ccc(CCNc2[nH]c3ccccc3c3nc(C4CCCC4)nc2-3)cc1`: the Activity in assay [1] was 52%; in assay [3] it was 154%; in assay [4], -11.6%; on Adenosine receptor A2a [5] it was 91%; in assay [6], 84%; in assay [7], 137%.

In the case of `Clc1ccc(Nc2nc3ccccc3c3nc(C4CCCCC4)[nH]c23)cc1Cl`, the Activity is -2% in assay [1]; 173% in assay [3]; -5.6% in assay [4]; -1% at Adenosine receptor A2a [5]; 45% in assay [6]; 145% in assay [7].

Turning to `COc1ccc(CNc2[nH]c3ccccc3c3nc(C4CCCC4)nc2-3)cc1`, the Activity in assay [1] turned out to be 59%; in assay [3] it was 101%; in assay [4], 0.3%; on Adenosine receptor A2a [5] it was 60%; in assay [6] it was 80%; in assay [7] it was 109%.

Consider `Clc1ccc(Nc2nc3ccccc3c3[nH]c(C4CCCCCC4)nc23)cc1Cl`, for which the Activity was -4% in assay [1]; 130% in assay [3]; -7.3% in assay [4]; -2% on Adenosine receptor A2a [5]; 68% in assay [6]; 115% in assay [7].

Turning to `c1ccc2c3nc(C4CCCC4)nc-3c(Nc3ccc4c(c3)CCC4)[nH]c2c1`, the Activity in assay [1] was 21%; in assay [3] it was 108%; in assay [4], -10.7%; at Adenosine receptor A2a [5], 8%; in assay [6], 69%; in assay [7], 111%.

With `Cc1ccc(Nc2nc3ccccc3c3[nH]c(C4CCCC4)nc23)cc1`, the Activity in assay [3] was 153%; in assay [4], -4.1%; in assay [6], 87%; in assay [7] it was 128%.

`c1ccc(Nc2nc3ccccc3c3[nH]c(C4CCCC4)nc23)cc1`: the Activity in assay [3] was 174%; in assay [4], -6.8%; in assay [6] it was 90%; in assay [7] it was 138%.

For the molecule `COc1ccc(Nc2nc3ccccc3c3nc(C4CCCC4)[nH]c23)cc1`, on Adenosine receptor A2a [2], the Ki (commonly a dissociation constant, usually derived from enzyme kinetics or from competition with a known ligand) is over 10 µM. The Activity amounted to 166% in assay [3]; 7.3% in assay [4]; 16% on Adenosine receptor A2a [5]; 92% in assay [6]; 132% in assay [7].

For `Clc1ccc(Nc2nc3ccccc3c3[nH]c(C4CCCC4)nc23)cc1Cl`, the Activity is 15% in assay [1]; 144% in assay [3]; -6.7% in assay [4]; 0% at Adenosine receptor A2a [5]; 67% in assay [6]; 141% in assay [7]. Besides, the inhibition constant Ki on Adenosine receptor A1 and at Adenosine receptor A2a [2] was over 10 µM throughout.

As for `CCCCCc1nc2c(Nc3ccc(Cl)c(Cl)c3)[nH]c3ccccc3c-2n1`, the Activity in assay [1] is 43.9%; in assay [3], 116%; in assay [4] it was -9.3%; on Adenosine receptor A2a [5], -1%; in assay [6], 84%; in assay [7], 102%.

As for `Clc1ccc(Nc2[nH]c3ccccc3c3nc(-c4ccco4)nc2-3)cc1Cl`, the Activity in assay [1] is -4%; in assay [3], 98%; in assay [4], 9%; at Adenosine receptor A2a [5], 70%; in assay [6] it was 78%; in assay [7], 95%.

In the case of `c1ccc(CNc2[nH]c3ccccc3c3nc(C4CCCC4)nc2-3)cc1`, the Activity is 28% in assay [1]; 145% in assay [3]; -3.4% in assay [4]; 77% at Adenosine receptor A2a [5]; 86% in assay [6]; 147% in assay [7].

With `Clc1ccc(Nc2nc3ccccc3c3[nH]c(C4CCC4)nc23)cc1Cl`, the Activity is -5% in assay [1]; -5.5% in assay [4]; 0.4% at Adenosine receptor A2a [5]; 52% in assay [6]; 126% in assay [7].

For `Clc1ccc(Nc2[nH]c3ccccc3c3ncnc2-3)cc1Cl`, the Activity in assay [1] was 1.8%; in assay [3], 91%; in assay [4], 10.2%; on Adenosine receptor A2a [5], -0.8%; in assay [6] it was 39%; in assay [7], 92%.

Turning to `c1ccc2c3nc(C4CCCC4)nc-3c(Nc3ccc4c[nH]nc4c3)[nH]c2c1`, the Activity in assay [1] is 56%; in assay [3], 109%; in assay [4] it was 5%; at Adenosine receptor A2a [5], 68%; in assay [6] it was 67%; in assay [7], 96%.
